This excerpt belongs to a sample that is enriched for hits.
CDK5 p35 inh = blocks human CDK5/p35 kinase activity | Recombinant CDK5/p35, ADP-Glo luminescence, 60 min | inhibition, % at 10 µM | 330,000 compounds, 0.01% hits;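 active = highest replicate inhibition of at least 50% and at least 75% of replicates reaching 50%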
GSK3A inh = blocks human GSK-3 alpha kinase. inhibition, % at 10 µM. 320,000 compounds, 0.1% hits. ADP-Glo luminescence, 60 min;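 active = more than half of replicates show inhibition above 20%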;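 also: GST-tagged GSK-3 alpha with peptide substrate and 25 µM ATP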
Target sequence (P49840 whole entry, looked up): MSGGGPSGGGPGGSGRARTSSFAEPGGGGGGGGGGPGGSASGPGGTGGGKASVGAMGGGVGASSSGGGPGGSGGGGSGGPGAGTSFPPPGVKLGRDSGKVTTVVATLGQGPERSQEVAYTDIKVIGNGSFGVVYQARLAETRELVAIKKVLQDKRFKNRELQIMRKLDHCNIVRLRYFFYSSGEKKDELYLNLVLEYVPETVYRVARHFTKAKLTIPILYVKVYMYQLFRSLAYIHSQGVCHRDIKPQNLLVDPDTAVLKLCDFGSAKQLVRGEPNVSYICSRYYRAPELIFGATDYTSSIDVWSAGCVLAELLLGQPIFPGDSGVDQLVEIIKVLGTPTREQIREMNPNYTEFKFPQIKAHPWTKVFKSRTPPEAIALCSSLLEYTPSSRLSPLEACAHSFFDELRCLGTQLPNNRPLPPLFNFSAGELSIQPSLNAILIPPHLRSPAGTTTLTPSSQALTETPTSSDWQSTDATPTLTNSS
Dyrk1A ADPGlo = inhibitors of rat Dyrk1A kinase; ADP-Glo luminescence, NFATc1 peptide; inhibition, % at 12.5 µM; 310,000 compounds, 0.43% hits; in the data active = inhibition above about 50%
STK33 inh = blocks human STK33 kinase activity; purified STK33, MBP phosphorylation, ADP-Glo luminescence; inhibition, % at 10 µM; 320,000 compounds, 0.073% hits; AID 2661;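 active = inhibition at or above 25%, using the most active replicate where run in duplicate; inactive = inhibition below 25%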
GSK3beta inhib = inhibitors of human GSK3beta kinase; P49841; GST-GSK3beta kinase, ADP-Glo luminescence, 60 min; active compounds read low; activity score (negative = inhibition), % at 10 µM; 300,000 compounds, 0.038% hits;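 active = more than half of replicate wells score below -50%, meaning over 50% inhibition versus plate controls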
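Test system – GST-tagged human GSK3beta kinase, cell-free · Incubation – 60 min enzyme reaction, room temperature · Signal – ADP-Glo luminescence · Also added – peptide substrate and ATP at 25 µM · Controls – DMSO neutral wells and GW8510 at 20 µM as positive · Buffer or medium – Tris/MgCl2 kinase buffer · Measure – Luminescence-derived activity versus plate DMSO and GW8510 wells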
Dyrk1A artifact = interferes with ADP-Glo luciferase readout without Dyrk1A. ADP-Glo luciferase artifact assay, no Dyrk1A, luminescence. 1,300 tested, under 10 active. shares compounds with Dyrk1A ADPGlo. AC50, µM (series often up to 12 µM);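 active = fitted half-maximal dose AC50 no more than ten times the top valid tested dose, with luminescence dropping as dose rises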
Each line names hits and unclear results; the compound was inactive in the other large screens (follow-up assays come after a bar, where shown).

CC1(C)Cc2nc3oc4c(SCC(N)=O)ncnc4c3cc2CO1	none (no result: CDK5 p35 inh, Dyrk1A ADPGlo)
Oc1[nH]c2ccccc2c1N=NC(=S)N1CCOCC1	none
c1cncc(-c2nc3ccccc3[nH]2)c1	Dyrk1A ADPGlo 51 | Dyrk1A artifact inactive
CCC(=O)c1ccc(SC(=O)N(C)C)cc1O	none
COc1ccc(NC(=O)N(C)C[C@H]2Oc3c(NS(=O)(=O)c4cccs4)cccc3C(=O)N([C@@H](C)CO)C[C@@H]2C)cc1	Dyrk1A ADPGlo 55 (no result: GSK3beta inhib) | Dyrk1A artifact inactive
O=C(N/N=C/c1cn(-c2ccccc2)nc1-c1cccnc1)c1cccnc1	none
Cc1cc(C)cc(NC(=S)Nc2ccc3cn[nH]c3c2)c1	none (no result: GSK3A inh, STK33 inh)
O=C(Nc1cccc(-c2nn[nH]n2)c1)c1ccc(Br)s1	Dyrk1A ADPGlo 92 | Dyrk1A artifact inactive
C[C@H](CO)N1C[C@H](C)[C@@H](CN(C)C(=O)NC2CCCCC2)Oc2ccc(NC(=O)C3CCCCC3)cc2C1=O	none (no result: GSK3beta inhib)
C=CCOC(=O)C1=C(C)NC(=O)NC1c1ccc(Cl)cc1 (centres undefined)	Dyrk1A ADPGlo 67 | Dyrk1A artifact inactive
O=C(CSc1nc(-c2ccco2)cc(C(F)(F)F)n1)NCCCn1ccnc1	Dyrk1A ADPGlo 58 | Dyrk1A artifact inactive
COc1ccc(-n2c(C)nc3cc(C(=O)NCc4ccc5c(c4)OCO5)ccc32)cc1	Dyrk1A ADPGlo 57 | Dyrk1A artifact inactive
S=C(Nc1ccc2[nH]ccc2c1)NC1CCCCC1	none (no result: Dyrk1A ADPGlo)
Cn1c2ccccc2c2cc(/C=N/NC(=O)c3cc(O)ccc3O)ccc21	Dyrk1A ADPGlo 61 | Dyrk1A artifact inactive
c1ccc(-c2nc3ccccc3c3nncn23)cc1	none
Oc1ccc(/C=N/NC(=S)N/N=C/c2ccc(O)cc2)cc1	STK33 inh 30
COc1cccc(-c2nnc3n2N=C(c2cc(OC)ccc2OC)CS3)c1	none
C=CCOC(=O)C1=C(C)NC(=O)NC1c1ccc(N(C)C)cc1 (centres undefined)	none (no result: Dyrk1A ADPGlo)
O=C(Nc1cccnc1)c1ccc(Br)s1	none
COC(=O)c1sc2cnccc2c1N	Dyrk1A ADPGlo 58 | Dyrk1A artifact inactive
COc1ccc2c(c1)-c1nc(NC(=O)c3ccco3)sc1CC2	none
NS(=O)(=O)c1ccc(N=Nc2ccc(=O)[nH]c2O)cc1	GSK3A inh 55
COc1ccc(-n2c(C)nc3cc(C(=O)NCc4ccco4)ccc32)cc1	Dyrk1A ADPGlo 51 | Dyrk1A artifact inactive
O=C(CSc1nc(-c2cccs2)cc(C(F)(F)F)n1)NCCCn1ccnc1	none
COc1cccc(-c2nnc3n2N=C(C(C)(C)C)CS3)c1	Dyrk1A ADPGlo 79 (no result: GSK3A inh) | Dyrk1A artifact inactive
CC1CN(C(=O)CCC(=O)NCCCN2C(C)CCCC2C)c2ccccc2O1 (centres undefined)	none
COc1ccc(Nc2ncnc3nc[nH]c23)cc1OC	Dyrk1A ADPGlo 50 | Dyrk1A artifact inactive
CCN1C(=O)/C(=C2/Sc3ccccc3N2CC)S/C1=N\c1ncn[nH]1	Dyrk1A ADPGlo 61 | Dyrk1A artifact inactive
CCOc1ccc(/C=C2\SC(N3CCc4ccccc4C3)=NC2=O)cc1	none
CCOC(=O)CSC1=NC(=O)/C(=C/c2ccc(OC)cc2)S1	Dyrk1A ADPGlo 71 | Dyrk1A artifact inactive
COc1ccc(CN2CCN(CC(=O)Nc3ccccc3C(=O)NC3CC3)CC2)cc1F	none (no result: Dyrk1A ADPGlo, GSK3beta inhib)
Cc1ccc2c(c1)N(CC(=O)NC1CCCCC1)C(=O)c1cccnc1O2	Dyrk1A ADPGlo 58 (no result: GSK3A inh, STK33 inh) | Dyrk1A artifact inactive
CN(C)S(=O)(=O)c1cccc2c1C(=O)c1ccccc1C2=O	none
CCc1ccc(C(=O)CSc2nc3cc(S(=O)(=O)N4CCOCC4)ccc3n2CC)cc1	none

Bioassay records deposited in PubChem BioAssay by Broad Institute.
